The first data set in a line: Inhibition of human FTase. An outline of the steps: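 Human FTase (50 ng purified enzyme) with His6-K-Ras4B (1 µM) and [3H]farnesyl diphosphate (500 nM) in 50 mM Tris-HCl pH 7.7, 5 mM MgCl2, 5 µM ZnCl2, 2 mM DTT, 0.2% octyl-glucoside. Incubated 30 min at room temperature, stopped with SDS. Protein precipitated with cold trichloroacetic acid and filter-collected, then 3H counted. Percent inhibition calculated against DMSO vehicle control.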
Usually IC50 stands for the concentration that inhibits the measured activity by half. Take `Cn1cnc(CN2CC[C@@H](c3ccccc3Br)[C@H]([N+](=O)[O-])[C@H]2c2ccccc2)c1` (racemic): the IC50 is greater than 500 nM.

`Cn1cncc1CN1CC[C@@H](c2ccccc2Br)[C@H]([N+](=O)[O-])[C@H]1c1ccccc1` (racemic) displayed an IC50 of 17 nM. `CCc1ccccc1[C@@H]1CCN(Cc2cccnc2)[C@@H](c2ccccc2)[C@H]1C(=O)O` (racemic) showed an IC50 greater than 500 nM. Still for that read-out and setting: as for `CCc1ccccc1[C@@H]1CCN(Cc2cccnc2)[C@@H](c2ccccc2)[C@H]1C(C)=O` (racemic), the figure is 42 nM; as for `CCc1ccccc1[C@@H]1CCN(Cc2cccnc2)[C@@H](c2ccccc2)[C@H]1C(=O)OC` (racemic), 95 nM.

As for `O=[N+]([O-])[C@@H]1[C@@H](c2ccc(O)c(I)c2)N(Cc2cccnc2)CC[C@H]1c1ccccc1Br` (racemic), the IC50 is greater than 500 nM. On the same count and under the same terms, as for `O=[N+]([O-])[C@@H]1[C@@H](c2ccc(O)c(O)c2)N(Cc2cccnc2)CC[C@H]1c1ccccc1Br` (racemic), the figure is 3.7 nM; as for `COc1cc([C@@H]2[C@@H]([N+](=O)[O-])[C@H](c3ccccc3Br)CCN2Cc2cccnc2)ccc1O` (racemic), 180 nM; as for `CCc1ccccc1[C@@H]1CCN(Cc2cccnc2)[C@H](c2ccc(O)c(N)c2)[C@H]1[N+](=O)[O-]` (racemic), 46 nM. On the same count and under the same terms, next, `CCNc1cc([C@@H]2[C@@H]([N+](=O)[O-])[C@H](c3ccccc3Br)CCN2Cc2cccnc2)ccc1O` (racemic): 50 nM; `CC(=O)Nc1cc([C@H]2[C@H]([N+](=O)[O-])[C@@H](c3ccccc3Br)CCN2Cc2cccnc2)ccc1O` (racemic): 27 nM; `COC(=O)Nc1cc([C@H]2[C@H]([N+](=O)[O-])[C@@H](c3ccccc3Br)CCN2Cc2cccnc2)ccc1O` (racemic): 14 nM. Still for that read-out and setting: next, `CCc1ccccc1[C@H]1CCN(Cc2cccnc2)[C@@H](c2ccc(O)c(NS(C)(=O)=O)c2)[C@@H]1[N+](=O)[O-]` (racemic): 4.6 nM; `CCS(=O)(=O)Nc1cc([C@H]2[C@H]([N+](=O)[O-])[C@@H](c3ccccc3Br)CCN2Cc2cccnc2)ccc1O` (racemic): 5.9 nM; `NS(=O)(=O)Nc1cc([C@H]2[C@H]([N+](=O)[O-])[C@@H](c3ccccc3Br)CCN2Cc2cccnc2)ccc1O` (racemic): 3 nM. In turn, `Cc1ccc(S(=O)(=O)Nc2cc([C@H]3[C@H]([N+](=O)[O-])[C@@H](c4ccccc4Br)CCN3Cc3cccnc3)ccc2O)cc1` (racemic) showed an IC50 of 270 nM. Still for that read-out and setting: next, `CCc1ccccc1[C@H]1CCN(Cc2cccnc2)[C@@H](c2ccc(O)c(NS(N)(=O)=O)c2)[C@@H]1[N+](=O)[O-]` (racemic): 4.5 nM; `COc1ccc([C@@H]2[C@@H]([N+](=O)[O-])[C@H](c3ccccc3Br)CCN2Cc2cccnc2)cc1` (racemic): greater than 500 nM; `O=[N+]([O-])[C@@H]1[C@@H](c2ccccc2)N(Cc2cccnc2)CC[C@H]1c1ccccc1Br` (racemic): 16 nM.

`O=[N+]([O-])[C@@H]1[C@@H](c2ccsc2)N(Cc2cccnc2)CC[C@H]1c1ccccc1Br` (racemic): half-maximal inhibition (IC50) required 36 nM. Still for that read-out and setting: as for `CCc1ccccc1[C@@H]1CCN(Cc2cccnc2)[C@H](c2ccc(O)c(NCc3ccncc3)c2)[C@H]1[N+](=O)[O-]` (racemic), the figure is 12 nM; as for `O=[N+]([O-])[C@H]1[C@H](c2ccccc2Br)CCN(Cc2cccnc2)[C@H]1c1ccccn1` (racemic), 25 nM; as for `O=[N+]([O-])[C@@H]1[C@@H](c2cccnc2)N(Cc2cccnc2)CC[C@H]1c1ccccc1Br` (racemic), greater than 500 nM. As to `CS(=O)(=O)Nc1cc([C@H]2[C@H]([N+](=O)[O-])[C@@H](c3ccccc3Br)CCN2Cc2cccnc2)ccc1O` (racemic), the IC50 was found to be 4.3 nM. That is a single-digit nanomolar value.

For `NC(=O)Nc1cc([C@H]2[C@H]([N+](=O)[O-])[C@@H](c3ccccc3Br)CCN2Cc2cccnc2)ccc1O` (racemic), the IC50 is 15 nM. This IC50 is about 3.5-fold higher than that of the molecule before. The molecule `Nc1cc([C@@H]2[C@@H]([N+](=O)[O-])[C@H](c3ccccc3Br)CCN2Cc2cccnc2)ccc1O` (racemic) yielded an IC50 of 13 nM. Molecule `CC(C)Nc1cc([C@@H]2[C@@H]([N+](=O)[O-])[C@H](c3ccccc3Br)CCN2Cc2cccnc2)ccc1O` (racemic) displayed an IC50 of 98 nM.

In turn, `CCc1ccccc1[C@H]1CCN(Cc2cccnc2)[C@@H](c2ccc(O)c(NC(N)=O)c2)[C@@H]1[N+](=O)[O-]` (racemic) came in with an IC50 of 6.2 nM.

Consider `CCc1ccccc1[C@@H]1CCN(Cc2cccnc2)[C@H](c2ccc(O)c(NCc3ccccc3)c2)[C@H]1[N+](=O)[O-]` (racemic), for which the half-maximal inhibitory concentration (IC50) came out at 121 nM. Same read-out and setting: next, `CCc1ccccc1[C@@H]1CCN(Cc2cccnc2)[C@H](c2ccc(O)c(NCc3ccccn3)c2)[C@H]1[N+](=O)[O-]` (racemic): 23 nM; `CCc1ccccc1[C@@H]1CCN(Cc2cccnc2)[C@H](c2ccc(O)c(NCc3cccnc3)c2)[C@H]1[N+](=O)[O-]` (racemic): 24 nM; `O=[N+]([O-])[C@@H]1[C@@H](c2ccc(O)cc2)N(Cc2cccnc2)CC[C@H]1c1ccccc1Br` (racemic): 5.4 nM. Still for that read-out and setting: next, `O=[N+]([O-])c1cc([C@@H]2[C@@H]([N+](=O)[O-])[C@H](c3ccccc3Br)CCN2Cc2cccnc2)ccc1O` (racemic): greater than 500 nM; `CCc1ccccc1[C@@H]1CCN(Cc2cccnc2)[C@@H](c2ccccc2)[C@H]1C(=O)NC` (racemic): greater than 500 nM; `O=[N+]([O-])[C@@H]1[C@@H](c2ccc3[nH]cnc3c2)N(Cc2cccnc2)CC[C@H]1c1ccccc1Br` (racemic): greater than 500 nM.

`CCc1ccccc1[C@@H]1CCN(Cc2cccnc2)[C@@H](c2ccccc2)[C@H]1CO` (racemic) showed a concentration for half-maximal inhibition (IC50) greater than 500 nM. On the same count and under the same terms, next, `C=CCOC(=O)[C@H]1[C@H](c2ccccc2CC)CCN(Cc2cccnc2)[C@H]1c1ccccc1` (racemic): greater than 500 nM; `O=[N+]([O-])[C@@H]1[C@@H](c2ccccc2)N(Cc2cnc[nH]2)CC[C@H]1c1ccccc1Br` (racemic): greater than 500 nM; `N#Cc1ccc(Cn2cncc2CN2CC[C@@H](c3ccccc3Br)[C@H]([N+](=O)[O-])[C@H]2c2ccccc2)cc1` (racemic): 44 nM.

Another data set is described as follows: Metabolic stability in mouse liver microsomes. In kind it is ADME, Microsome. The procedure, abridged:
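Compound at 0.0010 mg/mL final was preincubated 5.0 min at 37 °C with mouse liver microsomes (1.0 mg/mL final, 100 mmol/L potassium phosphate, pH 7.4). Reaction was started with NADPH-generating system, NADPH system plus UDPGA (100 mmol/L), or UDPGA alone, then run 30 min at 37 °C. Quenched with acetonitrile internal standard and read by HPLC. Residual ratio is the 30-min concentration divided by the initial concentration.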
A general note: Liver microsomes are a subcellular fraction often used to study metabolism.
As to `CCc1ccccc1[C@H]1CCN(Cc2cccnc2)[C@@H](c2ccc(O)c(NS(N)(=O)=O)c2)[C@@H]1[N+](=O)[O-]` (racemic), the Stability result is on record as “Stable”.

Source of the values: ChEMBL document CHEMBL1146313, “Design and synthesis of piperidine farnesyltransferase inhibitors with reduced glucuronidation potential” (Bioorg Med Chem, 2007).
